Screening results: PubChem, Johns Hopkins Ion Channel Center
An excerpt weighted towards active compounds, which were near 3.7% of everything screened.
KCNK3 block = human KCNK3 channel inhibitors, primary screen, CHO cells, FluxOR thallium flux, B-score | AID 602410, 2012 | 340,000 compounds, 0.84% hits | Potassium channel subfamily K member 3 (Homo sapiens), O14649 | B-score at 10 µM | FluxOR fluorescence; active compounds read low;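 active = B-score under library mean minus 4 SD, starting fluorescence ratio at most library mean plus 5 SD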;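 also: more negative B-score means stronger inhibition of thallium flux through KCNK3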
Kir21 inh = inhibitors of mouse Kir2.1 inward-rectifier potassium channel. 310,000 compounds, 0.85% hits. HEK293-Kir2.1, FluxOR thallium flux fluorescence; active compounds read low. B-score at 10 µM. Inward rectifier potassium channel 2 (Mus musculus), P35561. AID 1672, 2009;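 active = fluorescence ratio B-score at or below minus 3 SD of library scores, with starting-brightness B-score within 2 SD, cut at about -4.2 in these data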;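 also: channel flux triggered by added potassium and thallium sulfate stimulus; B-score of peak minus minimum fluorescence over baseline after thallium stimulus; more negative B-score means stronger Kir2.1 block with less thallium influx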
KCNK9 block = KCNK9 potassium channel inhibitors, primary screen, HEK293 cells, thallium flux; Potassium channel subfamily K member 9 (Homo sapiens), Q9NPC2; B-score at 10 µM; FluxOR thallium flux fluorescence; active compounds read low; 310,000 compounds, 1.2% hits; AID 488922, 2010;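 active = ratio B-score over 3 SD below the library mean, with starting fluorescence within 5 SD of its mean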;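 also: negative B-score means less thallium flux so channel inhibition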
KCNQ1 pot = potentiators or activators of KCNQ1 channel, primary screen, cell-based, thallium flux, high-throughput | Potassium voltage-gated channel subfamily KQT member 1 (Homo sapiens), P51787 | B-score at 10 µM | CHO-K1 KCNQ1, thallium flux FluxOR fluorescence; active compounds read high | 310,000 compounds, 0.35% hits;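 active = fluorescence ratio B-score, a plate-corrected score, at least three library SD, with initial intensity B-score within 5 SD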
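Test system: CHO-K1 cells stably expressing KCNQ1 / Medium: assay buffer / Also added: depolarizing K+/Tl+ stimulus, K2SO4 and Tl2SO4 each 12.5 mM in 5x stock / Incubation: 90 min dye loading and 20 min compound exposure, both at room temperature / Signal: thallium influx via FluxOR fluorescence, kinetic imaging / Evaluation: B score of baseline-normalized fluorescence ratio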
KCNQ1 inh = inhibitors of human KCNQ1 channel, primary screen, cell-based, thallium flux, high-throughput. AID 2642, 2010. Potassium voltage-gated channel subfamily KQT member 1 (Homo sapiens), P51787. CHO-K1 KCNQ1, FluxOR thallium flux fluorescence; active compounds read high. 310,000 compounds, 1.3% hits. B-score at 10 µM;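 active = compounds whose thallium flux B-score, printed positive for inhibition, exceeds three library SD while starting fluorescence stays within three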;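 also: channel opened by potassium depolarization with thallium stimulus after 20 min compound exposure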
hERG rescue = hERG rescue from dofetilide block, primary screen, cell-based, CHO-hERG, FluxOR thallium flux, dofetilide IC70 | AID 1511, 2009 | activation (rescue from dofetilide block), less the hit threshold, % at 10 µM | 310,000 compounds, 0.51% hits | dofetilide IC70 present | Voltage-gated inwardly rectifying potassium channel KCNH2 (Homo sapiens), Q12809;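 active = activation above the mean of controls blocked by dofetilide plus 5 SD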;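 also: thallium influx through hERG after potassium depolarization seen as dye fluorescence rise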
KCNQ1 inh valid = KCNQ1 potassium channel inhibitors, confirmation, cell-based, Tl flux, duplicate | shares compounds with KCNQ1 inh | KCNQ1 cell line, FluxOR thallium flux fluorescence | inhibition, % at 10 µM | 1,600 compounds, 93% hits | AID 588353, 2011;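 active = primary screen active, with duplicate mean exceeding buffer control mean plus 3 SD of buffer wells, cut at about 28% in these data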
CHO KCNQ1 ctr = thallium flux effects in parental CHO cells, counter-screen for KCNQ1 inhibitor project, cell-based, Tl flux | shares compounds with KCNQ1 inh | parental CHO-K1, FluxOR thallium flux fluorescence ratio; active compounds read low; zero means no signal rise above baseline | fluorescence ratio (Tl flux) at 10 µM | 1,600 compounds, 21% hits;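 active = mean of duplicate thallium-flux fluorescence ratios in parental host cells more than 5 SD below the buffer control mean, cut at about 0.38 in these data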;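 also: ratio is peak minus minimum fluorescence divided by baseline fluorescence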
KCNQ1 ephys val = KCNQ1 channel inhibitors, confirmation, orthogonal assay, cell-based, automated electrophysiology | shares compounds with KCNQ1 inh | KCNQ1-CHO cells, automated patch clamp current | calls only at 10 µM | 490 compounds, 20% hits | AID 624120, 2012;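 active = KCNQ1 current drop exceeding 3 SD of negative control wells, seen in both duplicate runs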;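 also: steady state current during a 2 s step from -80 to +40 mV; negative values mean current inhibition and positive values mean potentiation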
KCNQ2 spec = KCNQ2 channel inhibition, selectivity assay for KCNQ1 inhibitor project, cell-based | inhibition, % at 10 µM | 1,600 compounds, 71% hits | shares compounds with KCNQ1 inh | AID 651746, 2012 | KCNQ2 cells, FluxOR thallium flux fluorescence;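 active = mean percent inhibition of the KCNQ2 thallium signal more than 5 SD above the buffer-only control wells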;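 also: KCNQ2 expressed in CHO cells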
Target sequence (O88943 whole entry, looked up): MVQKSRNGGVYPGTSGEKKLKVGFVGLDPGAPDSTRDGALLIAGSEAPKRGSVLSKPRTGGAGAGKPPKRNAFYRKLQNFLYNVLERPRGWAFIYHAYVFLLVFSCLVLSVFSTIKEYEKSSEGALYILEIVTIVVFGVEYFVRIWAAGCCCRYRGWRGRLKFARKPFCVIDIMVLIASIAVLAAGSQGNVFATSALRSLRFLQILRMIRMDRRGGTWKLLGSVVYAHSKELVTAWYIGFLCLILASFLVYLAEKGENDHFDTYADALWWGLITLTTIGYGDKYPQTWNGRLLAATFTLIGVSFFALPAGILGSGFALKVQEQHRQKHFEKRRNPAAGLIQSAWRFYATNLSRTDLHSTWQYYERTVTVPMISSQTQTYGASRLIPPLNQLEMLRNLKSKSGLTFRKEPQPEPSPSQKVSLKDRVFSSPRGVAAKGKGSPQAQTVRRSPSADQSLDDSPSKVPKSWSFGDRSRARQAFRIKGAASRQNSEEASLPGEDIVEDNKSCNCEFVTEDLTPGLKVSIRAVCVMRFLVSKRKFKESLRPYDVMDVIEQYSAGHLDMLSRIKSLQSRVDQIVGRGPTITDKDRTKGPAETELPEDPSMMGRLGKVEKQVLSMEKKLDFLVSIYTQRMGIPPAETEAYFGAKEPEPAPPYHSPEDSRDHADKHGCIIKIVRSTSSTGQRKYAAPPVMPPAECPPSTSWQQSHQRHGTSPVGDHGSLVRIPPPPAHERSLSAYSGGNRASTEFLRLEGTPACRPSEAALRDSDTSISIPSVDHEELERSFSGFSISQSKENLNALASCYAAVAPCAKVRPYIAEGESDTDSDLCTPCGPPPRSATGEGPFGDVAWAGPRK
KCNQ1-KCNE1 inh = KCNQ1/KCNE1 channel inhibition, selectivity assay for KCNQ1 inhibitor project, CHO-K1 cells, thallium flux, FluxOR. 1,600 compounds, 77% hits. FluxOR thallium flux fluorescence. inhibition, % at 10 µM. shares compounds with KCNQ1 inh;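 active = mean percent inhibition of duplicate wells above the buffer-only control mean plus 3 SD of those controls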
Of the large screens only hits and unclear results are named; the others gave an inactive call (follow-up assays come after a bar, where shown).

Cc1ccc(C)c(NS(=O)(=O)c2c(C)ccc3nsnc23)c1	none
Cc1nc2nc(-c3cccs3)cn2nc1C	KCNQ1 inh 7 | KCNQ1 inh valid 104 | CHO KCNQ1 ctr 0.34 | KCNQ2 spec inactive | KCNQ1-KCNE1 inh inactive
CN(Cc1ccc(F)cc1)C(=O)c1cccc(S(=O)(=O)N2CCN(c3ccccc3)CC2)c1	KCNQ1 inh 7 | KCNQ1 inh valid 76 | CHO KCNQ1 ctr inactive | KCNQ2 spec 70% | KCNQ1-KCNE1 inh inactive
Cc1cc(C)nc(N2CCC(C(=O)N3CCN(c4cc(Cl)ccc4C)CC3)CC2)n1	KCNQ1 inh 9 | KCNQ1 inh valid 140 | CHO KCNQ1 ctr inactive | KCNQ1 ephys val inactive | KCNQ2 spec 111% | KCNQ1-KCNE1 inh 176%
CC(c1ccccc1)N1C(=O)c2ccc(C(=O)Nc3ccc(Br)cc3C(=O)O)cc2C1=O (centres undefined)	KCNQ1 inh 12 | KCNQ1 inh valid 108 | CHO KCNQ1 ctr inactive | KCNQ1 ephys val inactive | KCNQ2 spec inactive | KCNQ1-KCNE1 inh 132%
O=C(c1c(F)cccc1F)N(Cc1cccs1)C1CCCC1	none
CCCCSc1ccc2nc(-c3ccc(C#N)cc3)cn2c1	KCNQ1 inh 7 | KCNQ1 inh valid 104 | CHO KCNQ1 ctr inactive | KCNQ1 ephys val active | KCNQ2 spec 67% | KCNQ1-KCNE1 inh 92%
O=S(=O)(NC1C2CC3CC(C2)CC1C3)c1ccccc1 (centres undefined)	none (no result: Kir21 inh, KCNK9 block, KCNQ1 pot, KCNQ1 inh, hERG rescue)
Cc1cc(Nc2ccccc2)nc2cc(O)ccc12	Kir21 inh -5.2, KCNQ1 inh 7 | KCNQ1 inh valid 40 | CHO KCNQ1 ctr inactive | KCNQ2 spec inactive | KCNQ1-KCNE1 inh inactive
Cc1n[nH]c(C)c1NC(=O)CSc1nnnn1-c1cccc(F)c1	none (no result: Kir21 inh, KCNK9 block, KCNQ1 pot, KCNQ1 inh, hERG rescue)
COc1ccc(O)c(C(=O)CC(=O)c2ccccc2)c1	none (no result: KCNK3 block)
Cc1ccc(C(C(=O)NC2CCCC2)N(Cc2ccc3c(c2)OCO3)C(=O)c2snc(C(N)=O)c2N)cc1 (centres undefined)	none
CC(=O)OCC(=O)C1(O)CCC2C3CCC4C(OC(C)=O)C(=O)CCC4(C)C3C(=O)CC21C (centres undefined)	none (no result: Kir21 inh, KCNK9 block, KCNQ1 pot, KCNQ1 inh, hERG rescue)
COC(=O)c1ccccc1N/C=C1\CCc2c(c(C)nn2-c2ccccn2)C1=O	KCNQ1 inh 6 | KCNQ1 inh valid 96 | CHO KCNQ1 ctr inactive | KCNQ1 ephys val inactive | KCNQ2 spec 97% | KCNQ1-KCNE1 inh 141%
CCN(C(=O)COC(=O)CCC(=O)c1ccccc1)c1c(N)n(Cc2ccccc2)c(=O)[nH]c1=O	none (no result: Kir21 inh, KCNK9 block, KCNQ1 pot, KCNQ1 inh, hERG rescue)
Fc1ccc(F)c(NC(=S)NCCc2ccccc2)c1	KCNQ1 inh 7 | KCNQ1 inh valid 53.0 | CHO KCNQ1 ctr inactive | KCNQ2 spec 81.0% | KCNQ1-KCNE1 inh 71.0%
O=C(COc1c(F)c(F)c(C(F)(F)F)c(F)c1F)Nc1ccc(N2CCOCC2)c(Cl)c1	none
